Converted amounts (≈) assume the structure as drawn.
How the values were obtained:
Assay type in all cases: functional
Staphylococcus aureus [1] = assay: Antibacterial activity against methicillin-sensitive Staphylococcus aureus ATCC 29213 by broth microdilution method
How it was run: (§1)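 MICs were determined by broth microdilution following CLSI recommendations, with clarithromycin and telithromycin run as reference antibiotics.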

Staphylococcus aureus [2] = assay: Antibacterial activity against methicillin-resistant Staphylococcus aureus ATCC 33591 by broth microdilution method
How it was run: (§2)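 MIC values were determined by broth microdilution following Clinical and Laboratory Standards Institute (CLSI) recommendations.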

[3] = system: Staphylococcus epidermidis; assay: Antibacterial activity against methicillin-sensitive Staphylococcus epidermidis ATCC 12228 by broth microdilution method; how it was run: as §1
[4] = system: Staphylococcus epidermidis; assay: Antibacterial activity against methicillin-resistant Staphylococcus epidermidis 13-3 by broth microdilution method; how it was run: as §2
Streptococcus pyogenes [5] = assay: Antibacterial activity against […] Streptococcus pyogenes 12-8 by broth microdilution method; how it was run: as §1
Streptococcus pyogenes [6] = assay: Antibacterial activity against methicillin-resistant Streptococcus pyogenes 12-1 by broth microdilution method; how it was run: as §2
Moraxella catarrhalis [7] = assay: Antibacterial activity against clarithromycin-sensitive Moraxella catarrhalis 12-1 by broth microdilution method; how it was run: as §1
Klebsiella pneumoniae = assay: Antibacterial activity against extended spectrum beta-lactamases producing Klebsiella pneumoniae ATCC 700603 by broth microdilution method; how it was run: as §1
Moraxella catarrhalis [8] = assay: Antibacterial activity against clarithromycin-resistant Moraxella catarrhalis 12-2 by broth microdilution method; how it was run: as §2
Escherichia coli = assay: Antibacterial activity against extended spectrum beta-lactamases non-producing Escherichia coli ATCC 25922 by broth microdilution method; how it was run: as §1
Pseudomonas aeruginosa = assay: Antibacterial activity against Pseudomonas aeruginosa ATCC 27853 by broth microdilution method; how it was run: as §1
Staphylococcus aureus [9] = assay: Antibacterial activity against methicillin-sensitive Staphylococcus aureus 11B122 by broth microdilution method; how it was run: as §1
Staphylococcus aureus [10] = assay: Antibacterial activity against methicillin-resistant Staphylococcus aureus 11B117 by broth microdilution method; how it was run: as §2
[11] = system: Staphylococcus epidermidis; assay: Antibacterial activity against methicillin-sensitive Staphylococcus epidermidis 11X315 by broth microdilution method; how it was run: as §2
[12] = system: Staphylococcus epidermidis; assay: Antibacterial activity against methicillin-resistant Staphylococcus epidermidis 11C176 by broth microdilution method; how it was run: as §2
Streptococcus pneumoniae [13] = assay: Antibacterial activity against erythromycin-sensitive Streptococcus pneumoniae 11G364 by broth microdilution method; how it was run: as §1
Streptococcus pneumoniae [14] = assay: Antibacterial activity against erythromycin-resistant Streptococcus pneumoniae 11 J011 by broth microdilution method; how it was run: as §2
Streptococcus pyogenes [15] = assay: Antibacterial activity against erythromycin-sensitive Streptococcus pyogenes 11L264 by broth microdilution method; how it was run: as §1
Streptococcus pyogenes [16] = assay: Antibacterial activity against erythromycin-resistant Streptococcus pyogenes 11 N369 by broth microdilution method; how it was run: as §2
Haemophilus influenzae [17] = assay: Antibacterial activity against azithromycin-sensitive Haemophilus influenzae 11P042 by broth microdilution method; how it was run: as §1
Haemophilus influenzae [18] = assay: Antibacterial activity against azithromycin-resistant Haemophilus influenzae 11Q373 by broth microdilution method; how it was run: as §2

CC[C@H]1OC(=O)[C@H](C)C(=O)[C@H](C)[C@@H](O[C@@H]2O[C@H](C)C[C@H](N(C)C)[C@H]2O)[C@](C)(OC)C[C@@H](C)C(=O)[C@H](C)[C@H]2N(CC/C=C/c3cncc4cc(C)ccc34)C(=O)O[C@]12C
MIC (Staphylococcus aureus [1]): 0.06 µg/mL (≈ 0.0743 µM)
MIC (Staphylococcus aureus [2]): 64 µg/mL (≈ 79.2 µM)
MIC [3]: 0.06 µg/mL (≈ 0.0743 µM)
MIC [4]: 128 µg/mL (≈ 158 µM)
MIC (Streptococcus pyogenes [5]): 0.015 µg/mL (≈ 0.0186 µM)
MIC (Streptococcus pyogenes [6]): 64 µg/mL (≈ 79.2 µM)
MIC (Moraxella catarrhalis [7]): 0.015 µg/mL (≈ 0.0186 µM)
MIC (Klebsiella pneumoniae): > 256 µg/mL
MIC (Moraxella catarrhalis [8]): 32 µg/mL (≈ 39.6 µM)
MIC (Escherichia coli): 64 µg/mL (≈ 79.2 µM)
MIC (Pseudomonas aeruginosa): 64 µg/mL (≈ 79.2 µM)

CC[C@H]1OC(=O)[C@H](C)C(=O)[C@H](C)[C@@H](O[C@@H]2O[C@H](C)C[C@H](N(C)C)[C@H]2O)[C@](C)(OC)C[C@@H](C)C(=O)[C@H](C)[C@H]2N(CC/C=C/c3cncc4ccccc34)C(=O)O[C@]12C
MIC (Staphylococcus aureus [1]): 0.015 µg/mL (≈ 0.0189 µM)
MIC (Staphylococcus aureus [2]): 64 µg/mL (≈ 80.6 µM)
MIC [3]: 0.03 µg/mL (≈ 0.0378 µM)
MIC [4]: 64 µg/mL (≈ 80.6 µM)
MIC (Streptococcus pyogenes [5]): 0.015 µg/mL (≈ 0.0189 µM)
MIC (Streptococcus pyogenes [6]): 64 µg/mL (≈ 80.6 µM)
MIC (Moraxella catarrhalis [7]): 0.015 µg/mL (≈ 0.0189 µM)
MIC (Klebsiella pneumoniae): 64 µg/mL (≈ 80.6 µM)
MIC (Moraxella catarrhalis [8]): 32 µg/mL (≈ 40.3 µM)
MIC (Escherichia coli): 16 µg/mL (≈ 20.2 µM)
MIC (Pseudomonas aeruginosa): 32 µg/mL (≈ 40.3 µM)

CC[C@H]1OC(=O)[C@H](C)[C@@H](O[C@H]2C[C@@](C)(OC)[C@@H](O)[C@H](C)O2)[C@H](C)[C@@H](O[C@@H]2O[C@H](C)C[C@H](N(C)C)[C@H]2O)[C@](C)(OC)C[C@@H](C)C(=O)[C@H](C)[C@@H](O)[C@]1(C)O [CLARITHROMYCIN]
MIC (Staphylococcus aureus [9]): 0.031 µg/mL (≈ 0.0414 µM)
MIC (Staphylococcus aureus [10]): > 64 µg/mL
MIC [11]: 0.125 µg/mL (≈ 0.167 µM)
MIC [12]: > 64 µg/mL
MIC (Streptococcus pneumoniae [13]): 0.031 µg/mL (≈ 0.0414 µM)
MIC (Streptococcus pneumoniae [14]): 64 µg/mL (≈ 85.6 µM)
MIC (Streptococcus pyogenes [15]): 0.016 µg/mL (≈ 0.0214 µM)
MIC (Streptococcus pyogenes [16]): > 64 µg/mL
MIC (Haemophilus influenzae [17]): 8 µg/mL (≈ 10.7 µM)
MIC (Haemophilus influenzae [18]): 8 µg/mL (≈ 10.7 µM)
MIC (Staphylococcus aureus [1]): 0.12 µg/mL (≈ 0.16 µM)
MIC (Staphylococcus aureus [2]): > 256 µg/mL
MIC [3]: 0.06 µg/mL (≈ 0.0802 µM)
MIC [4]: > 256 µg/mL
MIC (Streptococcus pyogenes [5]): 0.03 µg/mL (≈ 0.0401 µM)
MIC (Streptococcus pyogenes [6]): 128 µg/mL (≈ 171 µM)
MIC (Moraxella catarrhalis [7]): 0.008 µg/mL (≈ 0.0107 µM)
MIC (Klebsiella pneumoniae): 128 µg/mL (≈ 171 µM)
MIC (Moraxella catarrhalis [8]): > 256 µg/mL
MIC (Escherichia coli): 16 µg/mL (≈ 21.4 µM)
MIC (Pseudomonas aeruginosa): 128 µg/mL (≈ 171 µM)

CC[C@H]1OC(=O)[C@@](C)(F)C(=O)[C@H](C)[C@@H](O[C@@H]2O[C@H](C)C[C@H](N(C)C)[C@H]2O)[C@](C)(OC)C[C@@H](C)C(=O)[C@H](C)[C@H]2N(CC/C=C/c3cnc4ccccc4c3)C(=O)O[C@]12C
MIC (Staphylococcus aureus [1]): 0.015 µg/mL (≈ 0.0185 µM)
MIC (Staphylococcus aureus [2]): 32 µg/mL (≈ 39.4 µM)
MIC [3]: 0.015 µg/mL (≈ 0.0185 µM)
MIC [4]: 32 µg/mL (≈ 39.4 µM)
MIC (Streptococcus pyogenes [5]): 0.015 µg/mL (≈ 0.0185 µM)
MIC (Streptococcus pyogenes [6]): 16 µg/mL (≈ 19.7 µM)
MIC (Moraxella catarrhalis [7]): 0.015 µg/mL (≈ 0.0185 µM)
MIC (Klebsiella pneumoniae): 32 µg/mL (≈ 39.4 µM)
MIC (Moraxella catarrhalis [8]): 16 µg/mL (≈ 19.7 µM)
MIC (Escherichia coli): 8 µg/mL (≈ 9.85 µM)
MIC (Pseudomonas aeruginosa): 16 µg/mL (≈ 19.7 µM)

CC[C@H]1OC(=O)[C@H](C)C(=O)[C@H](C)[C@@H](O[C@@H]2O[C@H](C)C[C@H](N(C)C)[C@H]2O)[C@](C)(OC)C[C@@H](C)C(=O)[C@H](C)[C@H]2N(CCCNc3cnc4ccccc4c3)C(=O)O[C@]12C
MIC (Staphylococcus aureus [9]): 0.5 µg/mL (≈ 0.627 µM)
MIC (Staphylococcus aureus [10]): > 64 µg/mL
MIC [11]: 0.5 µg/mL (≈ 0.627 µM)
MIC [12]: 0.5 µg/mL (≈ 0.627 µM)
MIC (Streptococcus pneumoniae [13]): 0.016 µg/mL (≈ 0.0201 µM)
MIC (Streptococcus pneumoniae [14]): 0.5 µg/mL (≈ 0.627 µM)
MIC (Streptococcus pyogenes [15]): 0.031 µg/mL (≈ 0.0389 µM)
MIC (Streptococcus pyogenes [16]): 64 µg/mL (≈ 80.3 µM)
MIC (Haemophilus influenzae [17]): 8 µg/mL (≈ 10 µM)
MIC (Haemophilus influenzae [18]): 8 µg/mL (≈ 10 µM)

CC[C@H]1OC(=O)[C@H](C)C(=O)[C@H](C)[C@@H](O[C@@H]2O[C@H](C)C[C@H](N(C)C)[C@H]2O)[C@](C)(OC)C[C@@H](C)C(=O)[C@H](C)[C@H]2N(CCCOc3cnc4ccccc4c3)C(=O)O[C@]12C
MIC (Staphylococcus aureus [9]): 0.125 µg/mL (≈ 0.157 µM)
MIC (Staphylococcus aureus [10]): > 64 µg/mL
MIC [11]: 0.062 µg/mL (≈ 0.0777 µM)
MIC [12]: 0.25 µg/mL (≈ 0.313 µM)
MIC (Streptococcus pneumoniae [13]): ≤ 0.004 µg/mL
MIC (Streptococcus pneumoniae [14]): 0.062 µg/mL (≈ 0.0777 µM)
MIC (Streptococcus pyogenes [15]): 0.008 µg/mL (≈ 0.01 µM)
MIC (Streptococcus pyogenes [16]): 1 µg/mL (≈ 1.25 µM)
MIC (Haemophilus influenzae [17]): 1 µg/mL (≈ 1.25 µM)
MIC (Haemophilus influenzae [18]): 8 µg/mL (≈ 10 µM)

CC[C@H]1OC(=O)[C@H](C)C(=O)[C@H](C)[C@@H](O[C@@H]2O[C@H](C)C[C@H](N(C)C)[C@H]2O)[C@](C)(OC)C[C@@H](C)C(=O)[C@H](C)[C@H]2N(CC/C=C/c3cnc4ccccc4c3)C(=O)O[C@]12C
MIC (Staphylococcus aureus [9]): 0.125 µg/mL (≈ 0.157 µM)
MIC (Staphylococcus aureus [10]): 64 µg/mL (≈ 80.6 µM)
MIC [11]: 0.062 µg/mL (≈ 0.0781 µM)
MIC [12]: 0.062 µg/mL (≈ 0.0781 µM)
MIC (Streptococcus pneumoniae [13]): ≤ 0.004 µg/mL
MIC (Streptococcus pneumoniae [14]): 0.031 µg/mL (≈ 0.039 µM)
MIC (Streptococcus pyogenes [15]): ≤ 0.004 µg/mL
MIC (Streptococcus pyogenes [16]): 0.25 µg/mL (≈ 0.315 µM)
MIC (Haemophilus influenzae [17]): 1 µg/mL (≈ 1.26 µM)
MIC (Haemophilus influenzae [18]): 4 µg/mL (≈ 5.04 µM)

CC[C@H]1OC(=O)[C@H](C)C(=O)[C@H](C)[C@@H](O[C@@H]2O[C@H](C)C[C@H](N(C)C)[C@H]2O)[C@](C)(OC)C[C@@H](C)C(=O)[C@H](C)[C@H]2N(CC/C=C/c3cncc4ccc(-c5ccccc5)cc34)C(=O)O[C@]12C
MIC (Staphylococcus aureus [1]): 1 µg/mL (≈ 1.15 µM)
MIC (Staphylococcus aureus [2]): 4 µg/mL (≈ 4.6 µM)
MIC [3]: 0.5 µg/mL (≈ 0.575 µM)
MIC [4]: 8 µg/mL (≈ 9.19 µM)
MIC (Streptococcus pyogenes [5]): 0.125 µg/mL (≈ 0.144 µM)
MIC (Streptococcus pyogenes [6]): 8 µg/mL (≈ 9.19 µM)
MIC (Moraxella catarrhalis [7]): 0.125 µg/mL (≈ 0.144 µM)
MIC (Klebsiella pneumoniae): > 256 µg/mL
MIC (Moraxella catarrhalis [8]): 2 µg/mL (≈ 2.3 µM)
MIC (Escherichia coli): > 256 µg/mL
MIC (Pseudomonas aeruginosa): > 256 µg/mL
